MLL AF4-AF9 inh: inhibitors of human MLL-AF4/AF9 interaction; P42568; AlphaScreen, biotin-AF4 peptide binding to FLAG-AF9; inhibition, % at 10 µM; 350,000 compounds, 0.47% hits; AID 651704;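 active = every replicate reaching a set inhibition limit, whatever the replicate mean, cut at about 25% in these data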
rRNA inh HTS: inhibitors of bacterial rRNA selective over humanized ribosomes | E. coli WT GFP vs humanized-ribosome RFP mutants, fluorescence, 24 h; hits give low values; DMSO median 0, no signal -100 | GFP signal change (wild-type ribosome), % (no concentration beside the values) | 350,000 compounds, 1.6% hits;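 active = significant combined selectivity score with lowered wild-type GFP, culture density cut under 30%, mutant RFP and density less affected; inactive = any of these conditions unmet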
ERAP1 inh: ERAP1 (human) enzyme inhibition. AID 652197. inhibition, % at 10.7 µM. Q9NZ08. 340,000 compounds, 0.15% hits. recombinant ERAP1, Leu-AMC fluorescence, 60 min;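 active = mean replicate inhibition of at least 30%, or all replicates individually reaching that 30% level; inactive = mean below 30% and not every replicate reaching it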
Target sequence (Q9NZ08 whole entry, looked up): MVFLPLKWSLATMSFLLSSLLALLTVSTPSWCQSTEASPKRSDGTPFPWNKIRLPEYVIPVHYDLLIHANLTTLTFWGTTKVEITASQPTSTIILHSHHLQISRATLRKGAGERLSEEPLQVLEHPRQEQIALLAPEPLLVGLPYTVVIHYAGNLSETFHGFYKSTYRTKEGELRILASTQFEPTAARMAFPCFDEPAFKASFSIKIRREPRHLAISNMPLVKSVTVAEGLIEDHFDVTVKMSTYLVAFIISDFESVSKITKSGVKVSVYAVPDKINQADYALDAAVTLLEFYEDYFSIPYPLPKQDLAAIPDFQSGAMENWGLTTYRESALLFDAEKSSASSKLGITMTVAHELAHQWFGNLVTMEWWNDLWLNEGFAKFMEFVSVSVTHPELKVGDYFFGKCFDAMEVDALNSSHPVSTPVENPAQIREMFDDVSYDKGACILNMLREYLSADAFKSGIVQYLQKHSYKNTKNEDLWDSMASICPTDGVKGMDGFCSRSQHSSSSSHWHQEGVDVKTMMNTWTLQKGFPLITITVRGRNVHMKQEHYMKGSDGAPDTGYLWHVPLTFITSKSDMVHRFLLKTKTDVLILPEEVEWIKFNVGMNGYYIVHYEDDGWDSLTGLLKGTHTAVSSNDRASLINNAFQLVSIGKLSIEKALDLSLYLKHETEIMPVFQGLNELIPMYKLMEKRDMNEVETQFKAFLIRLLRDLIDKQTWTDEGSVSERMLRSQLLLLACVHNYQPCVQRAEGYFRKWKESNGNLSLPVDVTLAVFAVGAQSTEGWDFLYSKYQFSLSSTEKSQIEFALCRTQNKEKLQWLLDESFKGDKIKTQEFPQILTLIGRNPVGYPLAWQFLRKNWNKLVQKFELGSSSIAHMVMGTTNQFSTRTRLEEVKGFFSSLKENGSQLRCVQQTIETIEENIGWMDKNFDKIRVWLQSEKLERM
S100A4 MyoIIA: S100A4-myosin IIA interaction inhibition. P26447. S100A4/TAMRA-MyoIIA peptide fluorescence polarization. inhibition, % at 10.7 µM. 360,000 compounds, 0.14% hits. AID 652163;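 active = mean inhibition of at least 70% across replicates, with every replicate also reaching that level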
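incubation = readout 5 min after mixing, signal stable up to 60 min | system = S100A4 monomer protein | buffer or medium = HEPES pH 7.2 with CaCl2, KCl, NaCl, DTT, Triton | benchmarks = neutral control DMSO, positive control TFP | also added = fluorescent myosin IIA peptide, 5 nM | compound dosing = one concentration per compound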
E-sel inducer: E-selectin induction on HUVECs; P16581; HUVEC E-selectin immunofluorescence imaging; normalized: neutral wells 0, TNF-alpha wells 100; activation, % at 7.58 µM; 260,000 compounds, 0.37% hits;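 active = mean E-selectin-positive cell signal at least 10% of the positive control, reached in at least 60% of replicates, without over 20% cell loss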
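Material: HUVEC primary endothelial cells; Amount: 3,000 cells per well; Dosing: single concentration; Medium: EGM-2 growth medium on 0.1% gelatin-coated wells; Read-out basis: percent E-selectin-positive cells; Signal: immunofluorescence imaging; Control set: TNF-alpha, DMSO.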
SIRT5 block: blocks human SIRT5 desuccinylation of peptide | inhibition, % at 15 µM | 330,000 compounds, 1.1% hits | Purified SirT5, succinyl-peptide AMC, trypsin-coupled fluorescence | Q9NXA8; in the data active = inhibition above about 15%
A number is an active result. Only some compounds are listed: those with a hit (about 3.4% of all), similar ones and a draw of the others.

O=C(NCCN1CCCC1)[C@@H]1[C@@H](CO)[C@@H]2Cn3c(cccc3=O)[C@H]1N2C(=O)c1ccccc1 was read as MLL AF4-AF9 inh inactive, rRNA inh HTS inactive, ERAP1 inh inactive, S100A4 MyoIIA inactive, E-sel inducer inactive and SIRT5 block inactive.
`COc1ccc(C(CNC(=O)c2cccc3cccnc23)N(C)C)cc1` (centres undefined) gave MLL AF4-AF9 inh inactive, rRNA inh HTS inactive, ERAP1 inh inactive, S100A4 MyoIIA inactive and SIRT5 block inactive.
For COc1ccc(-c2nnc(SCCC(=O)O)n2-c2ccccc2)cc1OC the results were MLL AF4-AF9 inh inactive, rRNA inh HTS inactive, ERAP1 inh inactive, S100A4 MyoIIA inactive and SIRT5 block 15.
CO[C@H]1CN(C)C(=O)c2ccc(NS(C)(=O)=O)cc2OC[C@H](C)N(C(=O)NC(C)C)C[C@@H]1C was read as MLL AF4-AF9 inh inactive, rRNA inh HTS inactive, ERAP1 inh inactive, S100A4 MyoIIA inactive, E-sel inducer inactive and SIRT5 block inactive.
Screening CCCS(=O)(=O)NC(=O)C1(C)CCN(C(=O)c2cccs2)C1 (centres undefined) returned MLL AF4-AF9 inh inactive, rRNA inh HTS inactive, ERAP1 inh inactive, S100A4 MyoIIA inactive, E-sel inducer inactive and SIRT5 block 20.2.
Screening Cc1cccc(/C=C/C(=O)c2ccc(NC3=NCCCS3)cc2)c1 returned MLL AF4-AF9 inh inactive, rRNA inh HTS inactive, ERAP1 inh 35, S100A4 MyoIIA inactive and SIRT5 block inactive.
`O=C1N[C@H](c2ccccc2)COCc2cnnn2CC[C@@H]1Cc1ccc(-c2ccccc2)cc1` gave rRNA inh HTS inactive.
CC(C)NC(=O)Nc1ccc2c(c1)CC(=O)N([C@@H](C)CO)C[C@@H](C)[C@@H](CN(C)Cc1ccc3c(c1)OCO3)O2 was read as MLL AF4-AF9 inh inactive, rRNA inh HTS inactive, ERAP1 inh inactive, S100A4 MyoIIA inactive, E-sel inducer inactive and SIRT5 block inactive.
Screening CC1CCCC/C1=N\NC(=S)NCCc1ccccc1 (centres undefined) returned MLL AF4-AF9 inh inactive, rRNA inh HTS inactive, ERAP1 inh inactive, S100A4 MyoIIA inactive and SIRT5 block inactive.
For O=S(=O)(c1ccc(F)cc1)N1CCCCN2[C@@H](CO)[C@H](c3ccc(-c4ccccc4F)cc3)[C@@H]2C1 the results were MLL AF4-AF9 inh inactive, ERAP1 inh inactive, S100A4 MyoIIA inactive and SIRT5 block 22.0.
`O=C(CCCn1c(=O)c2ccccc2n(CC(=O)N2CCN(c3ccccc3)CC2)c1=O)NCc1ccco1` gave MLL AF4-AF9 inh inactive, rRNA inh HTS inactive, S100A4 MyoIIA inactive, E-sel inducer 42.9 and SIRT5 block inactive.
Screening C[C@@H]1CN([C@@H](C)CO)C(=O)c2cccc(NC(=O)C3CCOCC3)c2O[C@H]1CN(C)C(=O)Nc1ccc2c(c1)OCO2 returned MLL AF4-AF9 inh inactive, rRNA inh HTS inactive, ERAP1 inh inactive, S100A4 MyoIIA inactive, E-sel inducer inactive and SIRT5 block inactive.
For O=C1CNC(=O)/C1=C/c1ccc(Br)cc1 the results were MLL AF4-AF9 inh inactive, rRNA inh HTS inactive, ERAP1 inh inactive, S100A4 MyoIIA inactive, E-sel inducer inactive and SIRT5 block 25.
For CCCCCCCCCCOC(=O)Cn1c(COc2ccc(Cl)cc2)[n+](C)c2ccccc21 the results were MLL AF4-AF9 inh 42, rRNA inh HTS inactive, ERAP1 inh 35, S100A4 MyoIIA inactive, E-sel inducer inactive and SIRT5 block inactive.
`C[C@H](CO)N1C[C@H](C)[C@@H](CN(C)Cc2ccccc2)Oc2ccc(N(C)C)cc2C1=O` gave MLL AF4-AF9 inh inactive, rRNA inh HTS inactive, ERAP1 inh inactive, S100A4 MyoIIA inactive and SIRT5 block 21.

From PubChem BioAssay
